From PMC11886927 (Nature, 2025)
Entries after “also recorded” stand apart in the source; their conditions may differ. Blank lines part the entries; values can stand above or below the compound they belong to.

Experiments:
FXR = conditions: cited from earlier work
[1] = molecular target: T1, full-length human FXR protein (Homo sapiens, UniProt Q96RI1); assay: DiscoverX cell-based protein–protein interaction assay on FXR, antagonist mode; conditions: for FXR antagonistic activity against GW4604-mediated activation (in words): tested range of concentrations
T1 sequence (Q96RI1 1-486): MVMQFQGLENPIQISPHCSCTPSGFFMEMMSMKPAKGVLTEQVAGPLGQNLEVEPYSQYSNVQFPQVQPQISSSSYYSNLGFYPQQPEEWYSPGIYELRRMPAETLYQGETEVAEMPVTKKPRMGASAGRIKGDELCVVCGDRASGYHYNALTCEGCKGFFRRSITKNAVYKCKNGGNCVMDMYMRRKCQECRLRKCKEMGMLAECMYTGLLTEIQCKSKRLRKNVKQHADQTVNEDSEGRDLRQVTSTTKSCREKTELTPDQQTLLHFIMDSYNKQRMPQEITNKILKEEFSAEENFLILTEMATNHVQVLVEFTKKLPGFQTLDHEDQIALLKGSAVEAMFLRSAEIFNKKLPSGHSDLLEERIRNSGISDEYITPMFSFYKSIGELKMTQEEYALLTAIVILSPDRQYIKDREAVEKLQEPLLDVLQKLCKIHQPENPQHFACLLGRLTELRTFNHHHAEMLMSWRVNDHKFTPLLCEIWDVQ

[2] = molecular target: T1, full-length human FXR protein; assay: DiscoverX cell-based protein–protein interaction assay on FXR, agonist mode; conditions: any of the tested concentrations
Procedure, shortened: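 CHO-K1 cells (mycoplasma-negative, not authenticated) expressing full-length human FXR with an SRC-derived co-activator peptide fusion. Cells were grown in charcoal-dextran-filtered serum, then given 5X sample for 3–16 h at 37 °C or room temperature. Signal came from PathHunter chemiluminescent detection (1 h, room temperature). Activity (%) was set against vehicle RLU and GW4064 maximum, with duplicates at each concentration.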

BA production = assay: Endogenously produced BA levels in faeces, liver and serum of supplemented mice; type: in vivo, mouse; conditions: daily for 14 days
Procedure, shortened: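 Mice (WT, Nr1h4−/−, SPF, ABX) were dosed by daily oral gavage with deuterated or unlabelled conjugate (DMSO stock diluted in corn oil), 50 mg kg−1 day−1, 100 µl, for 14 days. Controls got DMSO plus corn oil. Faeces, liver and serum BAs were measured by HPLC-HRMS. Serum was extracted with 4 volumes methanol, sonicated 1 min, stirred 10 min, and spun 5,000g for 5 min. Groups were compared by Welch-corrected two-sided t-test.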

[3] = molecular target: T2, recombinant human VNN1 (ΔN490aa truncated) (Homo sapiens, UniProt O95497); assay: VNN1 in vitro assay with pantetheine derivatives; type: biochemical; conditions: 0.01 μM VNN1, 37 °C, 15 min, pantothenic acid formation, n = 3, mean ± s.d.
T2 sequence (O95497 22-490 limits assumed): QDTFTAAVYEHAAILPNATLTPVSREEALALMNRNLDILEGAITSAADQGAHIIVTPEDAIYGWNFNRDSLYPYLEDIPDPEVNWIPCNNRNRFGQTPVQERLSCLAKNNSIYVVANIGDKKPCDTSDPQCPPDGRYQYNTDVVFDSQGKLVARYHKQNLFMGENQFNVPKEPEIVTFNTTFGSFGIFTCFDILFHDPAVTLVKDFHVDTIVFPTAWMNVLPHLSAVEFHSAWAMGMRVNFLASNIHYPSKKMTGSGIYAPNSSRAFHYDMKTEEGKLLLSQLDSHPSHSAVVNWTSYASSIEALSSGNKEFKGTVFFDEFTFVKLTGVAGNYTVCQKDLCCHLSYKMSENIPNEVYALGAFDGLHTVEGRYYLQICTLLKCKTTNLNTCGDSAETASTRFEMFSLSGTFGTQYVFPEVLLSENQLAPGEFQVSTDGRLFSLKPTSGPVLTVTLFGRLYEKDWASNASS
Procedure, shortened: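 Recombinant human ΔN490aa VNN1 (C-terminal His tag, in PBS pH 7.0) was mixed 1:1 with substrate (pantetheine or cholic acid–pantetheine derivative) in PBS pH 7.0. Final enzyme was 0.01 µM and final substrate 20–640 µM. Reactions ran 15 min at 37 °C and were quenched with methanol. Pantothenic acid was quantified by HPLC-HRMS (ESI+, m/z 220.1180) against a calcium pantothenate standard curve. Initial velocities were fitted to saturation kinetics; three independent assays used the same enzyme batch.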

SMILES: C[C@H](CCC(=O)NCCS(=O)(=O)O)[C@H]1CC[C@H]2[C@@H]3[C@@H](O)[C@@H](O)[C@@H]4C[C@H](O)CC[C@]4(C)[C@H]3CC[C@]12C [TβMCA, Tauro-β-muricholic acid]
FXR antagonism as previously reported (FXR): weak, mouse-specific FXR antagonist
FXR antagonistic activity against GW4604-mediated activation (in words) [1]: did not show FXR antagonistic effects; also recorded: inactive

IC50 ([1]; read-out: IC50, antagonistic activity against GW4604-mediated activation of FXR, agonist challenge GW4064 0.37 μM (EC80), CHO-K1 cells, duplicate): 104 µM
FXR antagonistic activity against GW4604-mediated activation (in words) [1]: strong FXR antagonistic effects
FXR agonist activity (in words) [2]: no FXR agonistic effects
SMILES: CSCCNC(=O)CC[C@@H](C)[C@H]1CC[C@H]2[C@@H]3[C@@H](O)[C@@H](O)[C@@H]4C[C@H](O)CC[C@]4(C)[C@H]3CC[C@]12C [βMCA–MCY]

SMILES: C[C@H](CCC(=O)O)[C@H]1CC[C@H]2[C@@H]3[C@H](O)C[C@@H]4C[C@H](O)CC[C@]4(C)[C@H]3CC[C@]12C [CDCA, chenodeoxycholic acid]
BA levels in the liver and serum of WT and Nr1h4^−/− mice (BA production): not significantly affected

Vmax, hydrolysis by VNN1 [3]: 2.13 ± 0.37 min⁻¹
SMILES: CC(C)(CO)[C@@H](O)C(=O)NCCC(=O)NCCS [pantetheine]
